Test results reported in ChEMBL document CHEMBL5696442, “Discovery of type II inhibitors of TGFβ-activated kinase 1 (TAK1) and mitogen-activated protein kinase kinase kinase kinase 2 (MAP4K2)” (J Med Chem, 2015).

Tests used:
[1] = molecular target: Cyclin-dependent kinase 8 (Homo sapiens) (UniProt P49336); assay: Inhibition of CDK8 Lys2 labeling site in human A-375 cells at 0.5 uM by KiNativ Profiling analysis relative to control; assay type: cell-based
[2] = molecular target: Ribosomal protein S6 kinase alpha-2 (Homo sapiens) (UniProt Q15349); assay: Inhibition of N-terminal RSK3 kinase domain 1 (unknown origin) at 1 uM by Ambit Kinomescan binding assay relative to control
Sequence of Ribosomal protein S6 kinase alpha-2 (Homo sapiens) (Q15349 whole entry, the tested form may be a part): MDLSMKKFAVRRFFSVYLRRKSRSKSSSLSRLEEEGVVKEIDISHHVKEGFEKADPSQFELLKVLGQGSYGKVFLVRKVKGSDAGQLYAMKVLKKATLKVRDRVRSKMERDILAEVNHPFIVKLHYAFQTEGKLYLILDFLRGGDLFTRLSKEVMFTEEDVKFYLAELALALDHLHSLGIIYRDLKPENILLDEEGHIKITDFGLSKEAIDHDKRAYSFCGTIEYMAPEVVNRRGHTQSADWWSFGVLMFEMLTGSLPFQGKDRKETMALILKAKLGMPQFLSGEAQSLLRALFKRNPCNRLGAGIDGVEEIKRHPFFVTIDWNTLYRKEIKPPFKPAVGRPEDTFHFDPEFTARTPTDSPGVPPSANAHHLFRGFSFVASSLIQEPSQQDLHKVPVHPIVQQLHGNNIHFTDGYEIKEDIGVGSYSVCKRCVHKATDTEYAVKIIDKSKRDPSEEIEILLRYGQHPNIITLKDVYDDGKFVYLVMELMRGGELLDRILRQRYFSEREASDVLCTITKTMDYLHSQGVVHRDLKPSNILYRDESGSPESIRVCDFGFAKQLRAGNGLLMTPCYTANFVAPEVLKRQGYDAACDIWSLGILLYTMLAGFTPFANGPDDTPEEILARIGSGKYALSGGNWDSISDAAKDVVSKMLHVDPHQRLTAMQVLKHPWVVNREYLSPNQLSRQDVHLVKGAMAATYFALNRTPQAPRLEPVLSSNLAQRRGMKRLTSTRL
Outline: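 In vitro ATP-site competition binding assay against a panel of over 420 kinases (KinomeScan), with compound tested at 10 or 1 μM.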

[3] = tested on: Mast/stem cell growth factor receptor Kit (Homo sapiens), P10721 [V559D,V654A]; assay: Inhibition of KIT V559D/V654A mutant (unknown origin) at 1 uM by Ambit Kinomescan binding assay relative to control; values are per cent of control
Sequence of Mast/stem cell growth factor receptor Kit (Homo sapiens), P10721 [V559D,V654A] (P10721 whole entry V559D/V654A): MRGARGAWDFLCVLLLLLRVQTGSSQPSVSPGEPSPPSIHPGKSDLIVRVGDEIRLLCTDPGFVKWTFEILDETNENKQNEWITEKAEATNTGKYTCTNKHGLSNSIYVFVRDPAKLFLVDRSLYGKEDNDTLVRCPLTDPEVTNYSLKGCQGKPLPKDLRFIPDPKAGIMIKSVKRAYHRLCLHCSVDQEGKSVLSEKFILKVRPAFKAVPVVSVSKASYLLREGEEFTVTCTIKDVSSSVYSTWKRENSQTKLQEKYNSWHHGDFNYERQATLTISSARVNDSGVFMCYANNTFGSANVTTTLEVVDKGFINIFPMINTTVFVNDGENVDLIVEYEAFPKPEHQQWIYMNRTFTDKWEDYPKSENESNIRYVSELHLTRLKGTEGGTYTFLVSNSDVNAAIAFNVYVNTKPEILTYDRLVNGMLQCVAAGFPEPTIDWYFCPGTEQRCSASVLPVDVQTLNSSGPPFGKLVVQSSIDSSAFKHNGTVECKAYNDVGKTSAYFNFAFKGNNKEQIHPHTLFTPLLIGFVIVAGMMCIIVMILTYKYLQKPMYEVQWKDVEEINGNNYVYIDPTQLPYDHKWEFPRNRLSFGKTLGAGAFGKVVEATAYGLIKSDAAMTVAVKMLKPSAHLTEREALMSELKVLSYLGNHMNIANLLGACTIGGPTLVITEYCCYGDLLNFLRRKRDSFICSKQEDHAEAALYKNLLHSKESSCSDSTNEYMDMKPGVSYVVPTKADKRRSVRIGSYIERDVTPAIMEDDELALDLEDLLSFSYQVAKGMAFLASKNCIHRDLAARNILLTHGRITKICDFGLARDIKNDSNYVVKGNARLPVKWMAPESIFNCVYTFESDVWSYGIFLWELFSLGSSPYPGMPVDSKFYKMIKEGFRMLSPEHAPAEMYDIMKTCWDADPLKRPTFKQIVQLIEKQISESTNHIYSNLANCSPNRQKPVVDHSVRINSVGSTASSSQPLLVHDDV

[4] = molecular target: T1, Serine/threonine-protein kinase D1 (Homo sapiens) (UniProt Q15139); assay: Inhibition of PKD1 Lys1 labeling site in human A-375 cells at 5 uM by KiNativ Profiling analysis relative to control; assay type: cell-based
T1 sequence (whole entry): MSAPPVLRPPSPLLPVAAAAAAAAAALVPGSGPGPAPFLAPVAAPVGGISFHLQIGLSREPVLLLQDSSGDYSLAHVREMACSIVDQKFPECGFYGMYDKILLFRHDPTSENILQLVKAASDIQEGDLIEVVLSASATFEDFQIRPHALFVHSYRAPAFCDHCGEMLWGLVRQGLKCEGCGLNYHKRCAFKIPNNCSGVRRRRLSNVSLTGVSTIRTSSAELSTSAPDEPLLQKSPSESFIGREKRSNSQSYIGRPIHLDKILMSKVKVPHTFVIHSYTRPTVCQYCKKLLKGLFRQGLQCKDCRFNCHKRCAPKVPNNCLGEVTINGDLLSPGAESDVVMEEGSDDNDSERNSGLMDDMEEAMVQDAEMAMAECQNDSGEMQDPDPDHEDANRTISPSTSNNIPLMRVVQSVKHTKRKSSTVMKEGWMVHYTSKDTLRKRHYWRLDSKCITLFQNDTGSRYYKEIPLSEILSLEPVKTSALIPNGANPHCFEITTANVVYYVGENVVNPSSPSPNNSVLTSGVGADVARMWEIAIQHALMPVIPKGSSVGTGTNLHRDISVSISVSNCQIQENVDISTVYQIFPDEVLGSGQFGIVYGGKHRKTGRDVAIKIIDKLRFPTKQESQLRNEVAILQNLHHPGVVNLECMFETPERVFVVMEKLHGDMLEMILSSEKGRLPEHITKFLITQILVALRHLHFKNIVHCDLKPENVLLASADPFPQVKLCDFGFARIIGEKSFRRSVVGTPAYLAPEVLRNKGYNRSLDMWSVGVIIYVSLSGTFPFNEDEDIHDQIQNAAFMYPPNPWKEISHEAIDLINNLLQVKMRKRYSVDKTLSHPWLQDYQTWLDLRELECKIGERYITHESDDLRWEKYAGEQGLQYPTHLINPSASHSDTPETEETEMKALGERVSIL

[5] = molecular target: Ribosomal protein S6 kinase alpha-4 (Homo sapiens) (UniProt O75676); assay: Inhibition of N-terminal RPS6KA4 kinase domain 1 (unknown origin) at 1 uM by Ambit Kinomescan binding assay relative to control
Sequence of Ribosomal protein S6 kinase alpha-4 (Homo sapiens) (O75676 whole entry, looked up, the tested form may be a part): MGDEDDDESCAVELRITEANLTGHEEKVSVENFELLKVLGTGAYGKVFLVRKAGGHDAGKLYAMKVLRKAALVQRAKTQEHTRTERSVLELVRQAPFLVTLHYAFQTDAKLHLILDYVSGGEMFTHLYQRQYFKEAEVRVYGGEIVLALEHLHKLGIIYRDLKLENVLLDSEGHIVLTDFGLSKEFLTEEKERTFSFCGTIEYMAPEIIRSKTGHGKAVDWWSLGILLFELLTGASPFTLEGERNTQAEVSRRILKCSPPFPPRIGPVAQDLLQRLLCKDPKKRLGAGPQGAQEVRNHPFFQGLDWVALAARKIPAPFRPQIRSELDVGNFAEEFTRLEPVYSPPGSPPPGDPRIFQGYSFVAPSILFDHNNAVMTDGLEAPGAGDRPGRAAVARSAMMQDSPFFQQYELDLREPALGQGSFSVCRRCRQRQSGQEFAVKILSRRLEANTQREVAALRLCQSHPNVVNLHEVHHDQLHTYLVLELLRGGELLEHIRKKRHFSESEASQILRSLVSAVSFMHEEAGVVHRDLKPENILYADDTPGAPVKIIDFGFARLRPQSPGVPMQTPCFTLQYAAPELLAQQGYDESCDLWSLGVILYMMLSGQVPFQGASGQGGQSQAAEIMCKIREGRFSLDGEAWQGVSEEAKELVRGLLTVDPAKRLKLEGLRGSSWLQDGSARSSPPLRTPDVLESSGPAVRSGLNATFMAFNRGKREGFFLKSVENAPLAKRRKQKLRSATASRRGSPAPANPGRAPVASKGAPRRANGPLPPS

[6] = molecular target: Proto-oncogene tyrosine-protein kinase Src (Homo sapiens, UniProt P12931); assay: Inhibition of SRC ACT labeling site in human Huh-7 cell lysate at 1 uM by KiNativ Profiling analysis relative to control; assay type: subcellular
Sequence of Proto-oncogene tyrosine-protein kinase Src (P12931 2-536 limits assumed): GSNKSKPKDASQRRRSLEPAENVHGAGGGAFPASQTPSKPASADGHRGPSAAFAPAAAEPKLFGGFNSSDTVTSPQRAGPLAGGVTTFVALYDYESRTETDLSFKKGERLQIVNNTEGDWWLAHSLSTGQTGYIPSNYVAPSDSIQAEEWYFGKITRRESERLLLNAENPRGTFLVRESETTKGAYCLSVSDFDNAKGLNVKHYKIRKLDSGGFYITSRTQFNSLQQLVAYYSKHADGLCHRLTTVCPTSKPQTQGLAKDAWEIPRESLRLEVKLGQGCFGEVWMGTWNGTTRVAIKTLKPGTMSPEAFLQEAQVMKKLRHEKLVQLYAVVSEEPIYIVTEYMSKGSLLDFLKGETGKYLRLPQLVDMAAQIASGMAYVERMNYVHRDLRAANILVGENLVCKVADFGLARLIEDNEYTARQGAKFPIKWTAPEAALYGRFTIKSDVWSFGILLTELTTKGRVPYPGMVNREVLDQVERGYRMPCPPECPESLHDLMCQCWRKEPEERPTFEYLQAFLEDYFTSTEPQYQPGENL

[7] = molecular target: Mitogen-activated protein kinase 3 (Homo sapiens) (UniProt P27361); assay: Inhibition of Erk1 Lys2 labeling site harbouring YIHSANVLHRDLKPSNLLINTTCDLK in human Huh-7 cell lysate at 1 uM by KiNativ Profiling analysis relative to control; assay type: subcellular
Sequence of Mitogen-activated protein kinase 3 (Homo sapiens) (P27361 whole entry): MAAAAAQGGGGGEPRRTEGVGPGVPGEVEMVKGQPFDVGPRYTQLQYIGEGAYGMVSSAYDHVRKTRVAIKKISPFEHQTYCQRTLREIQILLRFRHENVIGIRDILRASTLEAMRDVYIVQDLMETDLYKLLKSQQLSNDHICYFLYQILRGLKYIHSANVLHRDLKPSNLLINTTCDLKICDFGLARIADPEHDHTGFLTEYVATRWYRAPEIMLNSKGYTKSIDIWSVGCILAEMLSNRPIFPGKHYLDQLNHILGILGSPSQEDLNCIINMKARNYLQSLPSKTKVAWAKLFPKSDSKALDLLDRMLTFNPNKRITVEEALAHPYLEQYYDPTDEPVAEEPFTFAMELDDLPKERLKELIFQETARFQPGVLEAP

[8] = molecular target: T2, Serine/threonine-protein kinase TBK1 (Homo sapiens) (UniProt Q9UHD2); assay: Inhibition of TBK1 Lys2 labeling site in human Huh-7 cells at 1 uM by KiNativ Profiling analysis relative to control; assay type: cell-based
T2 sequence (whole entry): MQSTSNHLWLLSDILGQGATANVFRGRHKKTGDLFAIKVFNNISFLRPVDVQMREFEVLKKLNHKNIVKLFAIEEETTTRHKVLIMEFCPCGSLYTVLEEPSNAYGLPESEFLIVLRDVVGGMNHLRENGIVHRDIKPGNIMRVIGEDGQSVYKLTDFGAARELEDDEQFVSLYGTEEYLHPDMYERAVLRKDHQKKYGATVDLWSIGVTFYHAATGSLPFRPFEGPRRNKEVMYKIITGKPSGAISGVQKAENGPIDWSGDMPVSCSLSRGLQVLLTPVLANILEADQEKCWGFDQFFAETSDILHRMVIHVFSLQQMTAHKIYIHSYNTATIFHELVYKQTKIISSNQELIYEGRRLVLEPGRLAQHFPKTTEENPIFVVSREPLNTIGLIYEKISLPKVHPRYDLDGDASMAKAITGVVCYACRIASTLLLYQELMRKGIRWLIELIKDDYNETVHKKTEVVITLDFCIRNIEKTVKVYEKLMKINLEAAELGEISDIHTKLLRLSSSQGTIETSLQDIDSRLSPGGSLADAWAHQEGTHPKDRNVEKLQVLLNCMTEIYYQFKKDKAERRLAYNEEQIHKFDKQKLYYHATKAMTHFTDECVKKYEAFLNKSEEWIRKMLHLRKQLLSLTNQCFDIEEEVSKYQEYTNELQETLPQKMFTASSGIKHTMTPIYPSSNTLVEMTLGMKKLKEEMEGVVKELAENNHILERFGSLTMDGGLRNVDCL

Sequence of Cyclin-dependent kinase 8 (Homo sapiens) (P49336 whole entry, the tested form may be a part): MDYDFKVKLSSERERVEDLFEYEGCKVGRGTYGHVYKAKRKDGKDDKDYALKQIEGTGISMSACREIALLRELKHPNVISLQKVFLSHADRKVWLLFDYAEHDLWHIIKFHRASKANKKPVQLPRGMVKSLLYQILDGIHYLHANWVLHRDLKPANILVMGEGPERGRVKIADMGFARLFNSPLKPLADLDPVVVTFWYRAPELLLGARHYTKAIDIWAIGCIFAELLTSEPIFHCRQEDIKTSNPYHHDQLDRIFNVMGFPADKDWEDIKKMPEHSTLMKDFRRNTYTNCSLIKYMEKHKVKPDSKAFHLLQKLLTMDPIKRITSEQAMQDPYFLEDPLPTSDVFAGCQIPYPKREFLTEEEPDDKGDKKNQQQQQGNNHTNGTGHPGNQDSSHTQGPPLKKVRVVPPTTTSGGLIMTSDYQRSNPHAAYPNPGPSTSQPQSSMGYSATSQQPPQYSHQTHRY

Q: For CCN1CCN(Cc2ccc(NC(=O)c3ccc(C)c(Oc4ccnc5[nH]ccc45)c3)cc2C(F)(F)F)CC1, which inhibition [1] is on record?
A: 51.2%

Q: For CCN1CCN(Cc2ccc(NC(=O)c3ccc(C)c(/C=C/c4cnc5[nH]ccc5c4OC)c3)cc2C(F)(F)F)CC1, which inhibition [2] is on record?
A: 68%

Q: What about the residual activity [3] of the same molecule?
A: 7.1%

Q: And the inhibition [4]?
A: -9.9%

Q: What about the inhibition [5] of the same molecule?
A: 72%

Q: For CNc1cc(Oc2cc(C(=O)Nc3cc(N4CCN(C)CC4)cc(C(F)(F)F)c3)ccc2C)ncn1, which inhibition [6] is on record?
A: 22%

Q: What about the inhibition [7] of the same molecule?
A: 20.7%

Q: What about the inhibition [8] of the same molecule?
A: 17.7%
